Measured values collected from several papers.
Lines come from different studies, so protocols differ. In brackets after ≈: the same amount, converted by molar mass.
Organism: Mycobacterium tuberculosis
Read-out: microbial growth

| SMILES | test | test system | conditions | endpoint | value |
| --- | --- | --- | --- | --- | --- |
| CC(=O)OCOc1ccc2nc3ccc(=O)cc-3oc2c1 |  |  | 7 days | MIC90 | 34 µM |
| NNC(=O)c1ccncc1 | resazurin | H37RV | 0.212 µM | inhibition | 44% |
| CCOC(=O)C1=C(C)NC(=S)NC1c1cn(-c2ccccc2)nc1-c1ccccc1 (centres unmarked) | resazurin | H37RV |  | MIC | 59.7 µM |
| COc1c(N2CC3CCCN(C(=O)OCc4ccc([N+](=O)[O-])cc4)C3C2)c(F)cc2c(=O)c(C(=O)O)cn(C3CC3)c12 (centres unmarked) |  | H37RV |  | MIC | > 8 µM |
| CCCCOc1ccc2nc3ccc(=O)cc-3oc2c1 |  |  | 7 days | MIC90 | ≤ 10 µM |
| O=C1c2ccccc2NC(c2cc([N+](=O)[O-])ccc2O)N1/N=C/c1cc([N+](=O)[O-])ccc1O (centres unmarked) |  | ATCC25177 H37RA | 14 days | MIC | 64 µg/mL |
| CCOC(=O)C1=C(C)NC(=O)NC1c1ccc([N+](=O)[O-])o1 (centres unmarked) | resazurin | H37RV |  | MIC | 20.1 µM |
| CSCOc1ccc2nc3ccc(=O)cc-3oc2c1 |  |  | 7 days | MIC90 | 47 µM (≈ 12.8 µg/mL) |
| CN[C@@H]1[C@H](O)[C@H](NC)[C@H]2O[C@@]3(O)C(=O)C[C@@H](C)O[C@H]3O[C@@H]2[C@H]1O | broth dilution | H37RV | 7 days | MIC | 100 µg/mL |
| CC[C@@H](CO)NCCN[C@@H](CC)CO | resazurin | H37RV |  | MIC | 7.64 µM |
| CC(C)/N=c1\cc2n(-c3ccc(Cl)cc3)c3ccccc3nc-2cc1Nc1ccc(Cl)cc1 |  |  | 7 days | MIC90 | 0.39 µM (≈ 0.185 µg/mL) |
| COc1c(N2CC3CCCNC3C2)c(F)cc2c(=O)c(C(=O)OCc3cnc([N+](=O)[O-])s3)cn(C3CC3)c12 (centres unmarked) |  | H37RV |  | MIC | 0.25 µM |
| CCOC(=O)C1=C(C)NC(=NNS(=O)(=O)c2ccccc2)NC1c1cn(-c2ccccc2)nc1-c1ccccc1 (centres unmarked) | resazurin | H37RV |  | MIC | 44.6 to 45.8 µM |
| O=C(O)c1cn(C2CC2)c2cc(N3CCNCC3)c(F)cc2c1=O |  | ATCC25177 H37RA | 14 days | MIC | 16 µg/mL |
